A selection: hits, their analogues and other compounds. The true share with any hit is near 2.6%.
NR2E3 ag-1 – activates human NR2E3 receptor | hit rate 0.35% among 360,000 | inhibition of corepressor binding, % at 3.98 µM | Q9Y5X4 | CHO-S Gal4-NCOR/VP16-NR2E3 two-hybrid, luciferase;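 active means inhibition above the mean of all tested compounds plus 3 SD, cut at about 70% in these data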;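 further: 0% = DMSO with NR2E3 transfected cells and 100% = cells lacking NR2E3 construct; higher means lower luciferase signal from less NR2E3 corepressor binding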
PG9 Ab binder – PG9 antibody binding by small molecule. AID 624416. inhibition, % at 6.7 µM. TR-FRET gp120-PG9 antibody binding. hit rate 0.43% among 360,000; in the data active means inhibition above about 8.5%
NR2E3 ag-2 – NR2E3 (human) agonism | GST-NR2E3/biotin-RetCOR TR-FRET, 1536-well | inhibition of corepressor binding, % at 4.78 µM | hit rate 0.12% among 320,000 | AID 2300;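 active means percent inhibition above the cutoff of mean plus 3 SD of all tested compounds, set per screening campaign, cut at about 20% in these data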;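 further: 0% = DMSO wells and 100% = biotin wells as full block of FRET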
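System: GST-tagged NR2E3 plus biotinylated RetCOR corepressor; Amount: 1.35 nM GST-tagged NR2E3 final; Dosing: single nominal compound dose of 4.8 µM; Schedule: 5 h incubation at 4 °C; Technique: TR-FRET with europium anti-GST and streptavidin-D2, 340 nm excitation; Controls: biotin wells as high control, 0.6% DMSO wells as low control.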
Rev-erbA mod – Rev-erb alpha (human) modulation | P20393 | Rev-erbα–FITC-DNA binding, fluorescence polarization, 90 min | activity, % at 10 µM | hit rate 0.79% among 370,000;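 active means activity above about 14%, limit read from the data; passing the limit was not always enough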;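 further: 0% = DMSO wells with 35 nM protein and 100% = DMSO wells with 750 nM protein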
Target sequence (P20393 whole entry, looked up): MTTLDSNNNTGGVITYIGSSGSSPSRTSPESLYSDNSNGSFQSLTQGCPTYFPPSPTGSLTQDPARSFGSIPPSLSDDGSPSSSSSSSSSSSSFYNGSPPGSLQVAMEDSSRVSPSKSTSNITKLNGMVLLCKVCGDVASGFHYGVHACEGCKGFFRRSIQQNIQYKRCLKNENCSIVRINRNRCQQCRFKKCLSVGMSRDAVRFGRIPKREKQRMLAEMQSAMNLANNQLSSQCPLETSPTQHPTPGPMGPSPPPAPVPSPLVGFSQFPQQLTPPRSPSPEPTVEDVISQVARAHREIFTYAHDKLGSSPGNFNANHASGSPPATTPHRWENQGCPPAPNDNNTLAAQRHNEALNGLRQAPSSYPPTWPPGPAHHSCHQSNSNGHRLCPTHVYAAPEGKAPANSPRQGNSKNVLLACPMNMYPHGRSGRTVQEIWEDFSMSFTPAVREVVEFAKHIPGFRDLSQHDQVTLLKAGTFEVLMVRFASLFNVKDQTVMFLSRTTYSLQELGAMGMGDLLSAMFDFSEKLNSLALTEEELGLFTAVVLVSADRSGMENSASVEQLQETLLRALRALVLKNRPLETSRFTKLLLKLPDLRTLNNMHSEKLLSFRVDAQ
rCAG binder – binds r(CAG) RNA repeats; r(CAG) RNA repeat, TO-PRO-1 dye displacement fluorescence; inhibition, % at 3 µM; hit rate 1.3% among 370,000; AID 651821;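 active means inhibition above the plate cutoff, the mean of all test compounds on that plate plus 3 SD, cut at about 35% in these data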;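 further: 0% = DMSO alone and 100% = 100 µM mitoxantrone as full dye displacement; higher means more dye released from RNA so lower well fluorescence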
NR2E3 ag confirm – NR2E3 agonism confirmed in two-hybrid assay. CHO-S mammalian two-hybrid NR2E3-NCOR, luciferase luminescence. inhibition, % at 3.98 µM. shares compounds with NR2E3 ag-1. hit rate 51% among 2,300. AID 624378;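 active means average inhibition above a cutoff equal to the mean inhibition of all tested compounds plus one SD, cut at about 70% in these data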;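 further: 0% = DMSO in NR2E3 cells and 100% = DMSO in cells lacking NR2E3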
GAL4-VP16 luc – counter-screen for NR2E3 agonists: GAL4-VP16 reporter inhibitors. shares compounds with NR2E3 ag-1. CHO-S GAL4-VP16 luciferase reporter, luminescence. hit rate 29% among 2,300. inhibition, % at 3.98 µM;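 active means mean inhibition above a cutoff equal to the average over all tested compounds plus one standard deviation, cut at about 70% in these data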;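 further: luciferase from a UAS reporter driven by GAL4-VP16 transactivation; 0% = DMSO with VP16-transfected cells and 100% = DMSO with cells lacking VP16; higher means less reporter light so more repression of VP16 activity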
Active calls of the source: *; x = not tested or not shown.

SMILES | NR2E3 ag-1 | PG9 Ab binder | NR2E3 ag-2 | Rev-erbA mod | rCAG binder | NR2E3 ag confirm | GAL4-VP16 luc
CCSC1=N/C(=C\c2ccc(-c3ccccc3[N+](=O)[O-])o2)C(=O)S1 | -51 | -2 | 3 | -1 | 20 | x | x
Cc1ccc(C)c(NS(=O)(=O)c2ccc(-c3cnc(C4CC4)o3)cc2)c1 | 80* | 0 | 4 | 4 | 2 | 59 | 40
O=C(NNc1nc2c(F)cccc2s1)c1ccc(F)cc1 | -23 | -1 | 2 | -1 | 3 | x | x
COc1ccc(NC(=O)c2sc(=O)n(Cc3cccc(C(F)(F)F)c3)c2C)cc1OC | 55 | -2 | x | 5 | 0 | 73* | 39
COc1cc(/C=C/CNC[C@H]2O[C@@H](n3cnc4c(=O)[nH]c(N)nc43)[C@H](O)[C@@H]2O)ccc1O | 4 | 0 | x | 3 | 14 | x | x
CCCCC(C)Sc1nc2c([nH]1)c(=S)n(C)c(=O)n2C (stereo not given) | 87* | -1 | x | 15 | 7 | 87* | 61
Cc1cccc(C)c1NC(=O)C(C)NCc1cccs1 (stereo not given) | -1 | 1 | x | -1 | 1 | x | x
C=CCCC(=O)N(Cc1ccccc1)c1ccccc1C(=O)Nc1cc(OC)ccc1OC | x | x | x | -2 | 3 | x | x
CC1(C)C2CCC1(C)C(O)C2 (stereo not given) | x | x | x | 0 | x | x | x
CCOc1ccc(-c2nc(CSCC(=O)NCc3ccco3)c(C)o2)cc1 | 100* | 1 | -1 | -2 | -4 | 93* | 95*
O=S(=O)(c1cccs1)N1CCN(CC(O)COc2cc(Cl)ccc2Cl)CC1 (stereo not given) | 89* | 1 | -2 | 1 | 3 | 96* | 78*
Cc1nn(-c2ccccc2)c2sc(C(=O)N3CCN(Cc4ccccc4)CC3)cc12 | x | x | x | 1 | 5 | x | x
CN(c1ccc(F)cc1)S(=O)(=O)c1ccc(Cl)c(C(=O)Nc2ccncc2)c1 | 87* | 1 | 5 | 7 | 3 | 54 | 60
CN(c1nc2ccccc2[nH]c1=O)C1CCCCC1 | 55 | 2 | 2 | 15 | -3 | 90* | 73*
CC(=O)Nc1ccc(NC(=O)C23CC4CC(C2)CC(n2cnc(Br)n2)(C4)C3)cc1 | -12 | -1 | 3 | -5 | 1 | x | x
Cc1cc(=O)[nH]c(SCC(=O)Nc2ccc(F)c(F)c2)n1 | x | x | x | 2 | 4 | x | x
Cn1cc(Cl)c(C(=O)Nc2nc3ccc([N+](=O)[O-])cc3s2)n1 | 10 | -1 | -2 | -10 | 4 | x | x
Cc1cc2cccc(C)c2nc1SCC(=O)NNC(=O)c1ccco1 | -33 | 1 | -3 | 5 | 0 | x | x
O=C(Nc1ccc(OC(F)(F)F)cc1)N1CCN(c2ccnc3cc(Cl)ccc23)CC1 | 65 | 0 | -2 | 6 | -3 | 94* | 70
O=[N+]([O-])c1ccc(Sc2cccc[n+]2[O-])c2nonc12 | 102* | -2 | x | 3 | 2 | -44 | -7
O=C(COC(=O)c1cccc(S(=O)(=O)N2CCCCC2)c1)NCc1cccc(Cl)c1 | 22 | 0 | x | -6 | 3 | x | x
O=C1NC[C@@H](CCCCN2C[C@H](Cc3ccccc3)N(CC3CCCCC3)C(=O)C2=O)N(Cc2ccccc2)C1=O | -22 | -1 | x | 0 | -1 | x | x
Cc1ccccc1Oc1cc(-n2ncc(Cl)c(Cl)c2=O)ncn1 | 49 | 0 | -16 | -2 | -4 | 63 | -18
CC(C)(C)OC(=O)N1Cc2ccccc2C[C@H]1C(=O)NCC(=O)Nc1ccc2c(c1)OCCO2 | 59 | -2 | -2 | 7 | -3 | 27 | 8
COC(=O)C1=CC(=O)N2CCN=C2S1 | x | -1 | x | 2 | 3 | x | x
O=C1NC(=Nc2ccccc2Cl)S/C1=C\c1ccc(C(=O)O)cc1 | -17 | -2 | 0 | -1 | 1 | x | x
CC[C@]12c3[nH]c4cc(CCC(=O)N(C)C)ccc4c3CCN1C(=O)[C@@H](CC(=O)NC(C)(C)C)C[C@@H]2C(=O)N1CCN(C(=O)C2CC2)CC1 | -21 | 4 | x | -2 | 0 | x | x
O=C(Cn1nnc(-c2ccc(Cl)cc2)n1)NC(=O)NC1CCCC1 | -6 | -2 | x | -8 | 3 | x | x

Screening data (PubChem BioAssay)
